# Reference: ChEMBL document CHEMBL4689842, “EUbOPEN Chemogenomics Library wave 1” (2021)
# Experiments:
# Assay type in all cases: toxicity, cell-based
# U2OS [1] = assay: Incucyte cell viability with U2OS; details: human, 10 µM, compound concentration 10 uM; also: filed as whole numbers so only -1 and 0 and 1 occur
# HEK-293T = assay: Incucyte cell viability with HEK293T; details: human, 10 µM, compound concentration 10 uM; also: filed as whole numbers so only -1 and 0 and 1 occur
# U2OS [2] = assay: Multiplex assay against U2OS; details: human
# Outline: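 At seeding, live cells were stained with Hoechst33342, BioTracker Green Microtubule Cytoskeleton Dye, MitoTracker Red and Annexin V Alexa Fluor 680. After compound addition they were imaged on a CQ1 microscope at 37°C and 5% CO2, and CellPathfinder machine-learning gating sorted them into Hoechst high-intensity objects or normal cells, with normal cells further split into healthy, pyknosed or fragmented nuclei and pyknosed cells into mitotic or apoptotic. Tubulin, mitochondrial-mass and membrane-permeability phenotypes are given as per cents of cells with healthy nuclei.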
# [3] = 0 h, replicate number 2, timepoint 0 hours
# [4] = 6 h, replicate number 1, timepoint 6 hours
# [5] = 12 h, replicate number 1, timepoint 12 hours
# [6] = 18 h, replicate number 1, timepoint 18 hours
# [7] = 24 h, replicate number 1, timepoint 24 hours
# [8] = 12 h, 1 µM, compound concentration 1 uM, replicate 1
# [9] = 12 h, 1 µM, compound concentration 1 uM, replicate 2
# [10] = 12 h, 10 µM, compound concentration 10 uM, replicate 1
# [11] = 12 h, 10 µM, compound concentration 10 uM, replicate 2
# [12] = 24 h, 1 µM, compound concentration 1 uM, replicate 1
# [13] = 24 h, 1 µM, compound concentration 1 uM, replicate 2
# [14] = 24 h, 10 µM, compound concentration 10 uM, replicate 1
# [15] = 24 h, 10 µM, compound concentration 10 uM, replicate 2
# [16] = 48 h, 1 µM, compound concentration 1 uM, replicate 1
# [17] = 48 h, 1 µM, compound concentration 1 uM, replicate 2
# [18] = 48 h, 10 µM, compound concentration 10 uM, replicate 1
# [19] = 48 h, 10 µM, compound concentration 10 uM, replicate 2
compound,measurement,setting,value
COc1cc2c(NC3CCN(C(C)C)CC3)nc(N3CCC(F)(F)CC3)nc2cc1OCCCN1CCCC1,Growth Rate,"U2OS [1]; 0 h, replicate number 1, timepoint 0 hours",1
same,Growth Rate,U2OS [1]; [3],0
same,Growth Rate,U2OS [1]; [4],1
same,Growth Rate,U2OS [1]; [5],1
same,Growth Rate,U2OS [1]; [6],1
same,Growth Rate,U2OS [1]; [7],1
same,Growth Rate,HEK-293T; [3],1
same,Growth Rate,HEK-293T; [4],0
same,Growth Rate,HEK-293T; [5],0
same,Growth Rate,HEK-293T; [6],0
same,Growth Rate,HEK-293T; [7],0
same,Population Apoptotic (%),U2OS [2]; [8],44%
same,Population Fragmented Nuclei (%),U2OS [2]; [8],10%
same,Population Healthy Nuclei (%),U2OS [2]; [8],72%
same,Population Hoechst High Intensity Objects (%),U2OS [2]; [8],13%
same,Population Mitochondria Different-Phenotype (%),U2OS [2]; [8],17%
same,Population Mitotic Cells (%),U2OS [2]; [8],55%
same,Population Normal (%),U2OS [2]; [8],86%
same,Population Pyknosed Nuclei (%),U2OS [2]; [8],17%
same,Total Cell Count,U2OS [2]; [8],136
same,Population Apoptotic (%),U2OS [2]; [9],30%
same,Population Fragmented Nuclei (%),U2OS [2]; [9],20%
same,Population Healthy Nuclei (%),U2OS [2]; [9],67%
same,Population Hoechst High Intensity Objects (%),U2OS [2]; [9],5%
same,Population Membrane Permeable-Phenotype (%),U2OS [2]; [9],3%
same,Population Mitochondria Different-Phenotype (%),U2OS [2]; [9],22%
same,Population Mitotic Cells (%),U2OS [2]; [9],70%
same,Population Normal (%),U2OS [2]; [9],94%
same,Population Pyknosed Nuclei (%),U2OS [2]; [9],11%
same,Population Tubulin-Different-Phenotype (%),U2OS [2]; [9],19%
same,Total Cell Count,U2OS [2]; [9],105
same,Population Apoptotic (%),U2OS [2]; [10],68%
same,Population Fragmented Nuclei (%),U2OS [2]; [10],14%
same,Population Healthy Nuclei (%),U2OS [2]; [10],71%
same,Population Hoechst High Intensity Objects (%),U2OS [2]; [10],8%
same,Population Membrane Permeable-Phenotype (%),U2OS [2]; [10],27%
same,Population Mitochondria Different-Phenotype (%),U2OS [2]; [10],98%
same,Population Mitotic Cells (%),U2OS [2]; [10],31%
same,Population Normal (%),U2OS [2]; [10],91%
same,Population Pyknosed Nuclei (%),U2OS [2]; [10],14%
same,Population Tubulin-Different-Phenotype (%),U2OS [2]; [10],100%
same,Total Cell Count,U2OS [2]; [10],181
same,Population Apoptotic (%),U2OS [2]; [11],66%
same,Population Fragmented Nuclei (%),U2OS [2]; [11],11%
same,Population Healthy Nuclei (%),U2OS [2]; [11],76%
same,Population Membrane Permeable-Phenotype (%),U2OS [2]; [11],66%
same,Population Mitochondria Different-Phenotype (%),U2OS [2]; [11],97%
same,Population Mitotic Cells (%),U2OS [2]; [11],33%
same,Population Pyknosed Nuclei (%),U2OS [2]; [11],11%
same,Population Tubulin-Different-Phenotype (%),U2OS [2]; [11],97%
same,Total Cell Count,U2OS [2]; [11],89
same,Population Apoptotic (%),U2OS [2]; [12],31%
same,Population Fragmented Nuclei (%),U2OS [2]; [12],9%
same,Population Healthy Nuclei (%),U2OS [2]; [12],65%
same,Population Hoechst High Intensity Objects (%),U2OS [2]; [12],11%
same,Population Membrane Permeable-Phenotype (%),U2OS [2]; [12],0%
same,Population Mitochondria Different-Phenotype (%),U2OS [2]; [12],8%
same,Population Mitotic Cells (%),U2OS [2]; [12],68%
same,Population Normal (%),U2OS [2]; [12],88%
same,Population Pyknosed Nuclei (%),U2OS [2]; [12],24%
same,Population Tubulin-Different-Phenotype (%),U2OS [2]; [12],9%
same,Total Cell Count,U2OS [2]; [12],157
same,Population Apoptotic (%),U2OS [2]; [13],29%
same,Population Fragmented Nuclei (%),U2OS [2]; [13],14%
same,Population Healthy Nuclei (%),U2OS [2]; [13],68%
same,Population Hoechst High Intensity Objects (%),U2OS [2]; [13],8%
same,Population Membrane Permeable-Phenotype (%),U2OS [2]; [13],2%
same,Population Mitochondria Different-Phenotype (%),U2OS [2]; [13],7%
same,Population Mitotic Cells (%),U2OS [2]; [13],70%
same,Population Normal (%),U2OS [2]; [13],91%
same,Population Pyknosed Nuclei (%),U2OS [2]; [13],16%
same,Population Tubulin-Different-Phenotype (%),U2OS [2]; [13],12%
same,Total Cell Count,U2OS [2]; [13],113
same,Population Apoptotic (%),U2OS [2]; [14],70%
same,Population Fragmented Nuclei (%),U2OS [2]; [14],14%
same,Population Healthy Nuclei (%),U2OS [2]; [14],60%
same,Population Hoechst High Intensity Objects (%),U2OS [2]; [14],6%
same,Population Membrane Permeable-Phenotype (%),U2OS [2]; [14],56%
same,Population Mitochondria Different-Phenotype (%),U2OS [2]; [14],98%
same,Population Mitotic Cells (%),U2OS [2]; [14],30%
same,Population Normal (%),U2OS [2]; [14],93%
same,Population Pyknosed Nuclei (%),U2OS [2]; [14],24%
same,Population Tubulin-Different-Phenotype (%),U2OS [2]; [14],98%
same,Total Cell Count,U2OS [2]; [14],218
same,Population Apoptotic (%),U2OS [2]; [15],90%
same,Population Fragmented Nuclei (%),U2OS [2]; [15],18%
same,Population Healthy Nuclei (%),U2OS [2]; [15],59%
same,Population Hoechst High Intensity Objects (%),U2OS [2]; [15],7%
same,Population Membrane Permeable-Phenotype (%),U2OS [2]; [15],82%
same,Population Mitochondria Different-Phenotype (%),U2OS [2]; [15],100%
same,Population Mitotic Cells (%),U2OS [2]; [15],9%
same,Population Normal (%),U2OS [2]; [15],92%
same,Population Pyknosed Nuclei (%),U2OS [2]; [15],22%
same,Population Tubulin-Different-Phenotype (%),U2OS [2]; [15],96%
same,Total Cell Count,U2OS [2]; [15],112
same,Population Apoptotic (%),U2OS [2]; [16],27%
same,Population Fragmented Nuclei (%),U2OS [2]; [16],11%
same,Population Healthy Nuclei (%),U2OS [2]; [16],64%
same,Population Hoechst High Intensity Objects (%),U2OS [2]; [16],10%
same,Population Mitochondria Different-Phenotype (%),U2OS [2]; [16],4%
same,Population Mitotic Cells (%),U2OS [2]; [16],72%
same,Population Normal (%),U2OS [2]; [16],89%
same,Population Pyknosed Nuclei (%),U2OS [2]; [16],24%
same,Population Tubulin-Different-Phenotype (%),U2OS [2]; [16],15%
same,Total Cell Count,U2OS [2]; [16],194
same,Population Apoptotic (%),U2OS [2]; [17],29%
same,Population Fragmented Nuclei (%),U2OS [2]; [17],8%
same,Population Healthy Nuclei (%),U2OS [2]; [17],78%
same,Population Hoechst High Intensity Objects (%),U2OS [2]; [17],8%
same,Population Membrane Permeable-Phenotype (%),U2OS [2]; [17],2%
same,Population Mitochondria Different-Phenotype (%),U2OS [2]; [17],8%
same,Population Mitotic Cells (%),U2OS [2]; [17],70%
same,Population Normal (%),U2OS [2]; [17],91%
same,Population Pyknosed Nuclei (%),U2OS [2]; [17],12%
same,Population Tubulin-Different-Phenotype (%),U2OS [2]; [17],24%
same,Total Cell Count,U2OS [2]; [17],141
same,Population Apoptotic (%),U2OS [2]; [18],79%
same,Population Fragmented Nuclei (%),U2OS [2]; [18],20%
same,Population Healthy Nuclei (%),U2OS [2]; [18],44%
same,Population Hoechst High Intensity Objects (%),U2OS [2]; [18],11%
same,Population Membrane Permeable-Phenotype (%),U2OS [2]; [18],55%
same,Population Mitochondria Different-Phenotype (%),U2OS [2]; [18],100%
same,Population Mitotic Cells (%),U2OS [2]; [18],20%
same,Population Normal (%),U2OS [2]; [18],88%
same,Population Pyknosed Nuclei (%),U2OS [2]; [18],35%
same,Population Tubulin-Different-Phenotype (%),U2OS [2]; [18],92%
same,Total Cell Count,U2OS [2]; [18],337
same,Population Apoptotic (%),U2OS [2]; [19],92%
same,Population Fragmented Nuclei (%),U2OS [2]; [19],12%
same,Population Healthy Nuclei (%),U2OS [2]; [19],63%
same,Population Hoechst High Intensity Objects (%),U2OS [2]; [19],12%
same,Population Membrane Permeable-Phenotype (%),U2OS [2]; [19],75%
same,Population Mitochondria Different-Phenotype (%),U2OS [2]; [19],97%
same,Population Mitotic Cells (%),U2OS [2]; [19],7%
same,Population Normal (%),U2OS [2]; [19],87%
same,Population Pyknosed Nuclei (%),U2OS [2]; [19],24%
same,Population Tubulin-Different-Phenotype (%),U2OS [2]; [19],88%
same,Total Cell Count,U2OS [2]; [19],149
